Data set [1] deals with KBM5. Kind of data set: Inhibition of TNF-alpha-induced NF-kappaB activation in human KBM5 cells at 100 uM treated for 12 hrs before TNFalpha challenge measured after 30 mins by EMSA relative to control. Type of data set: cell-based. The procedure, abridged:
(§1)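 KBM-5 cells (1×10^6/mL) preincubated with compound for 12 h, then stimulated with 0.1 nM TNFα for 30 min. Nuclear extracts (15 μg protein) incubated with 16 fmol 32P-end-labeled 45-mer HIV LTR NF-κB oligonucleotide for 30 min at 37°C and resolved by EMSA. DMSO stock diluted in culture medium.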

The test system of data set [2] is KBM5. Kind of data set: Cytotoxicity against human KBM5 cells at 10 uM after 72 hrs by MTT assay. Format: functional, cell-based. An outline of the steps: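 MTT viability: KBM-5 cells (5000 per well) in triplicate with or without compound for 72 h at 37 °C. MTT (5 mg/ml in PBS) added for 2 h at 37 °C. Extraction buffer (20% SDS, 50% dimethylformamide) added overnight at 37 °C, then OD read at 570 nm.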
(In general: Formazan colour is commonly taken as a measure of viable cells.)

Data set [3] in a line: Cytotoxicity against human KBM5 cells assessed as cell viability at 100 uM by trypan blue assay. Type of data set: cell-based. Particulars: read-out: Activity.
Data set [4] deals with KBM5. Kind of data set: Inhibition of TNF-alpha-induced NF-kappaB activation in human KBM5 cells at 100 uM treated for 12 hrs before TNFalpha challenge measured after 30 mins by EMSA. Format: cell-based. The procedure, abridged: as §1
Background: A gel shift assay detects complexes by their altered migration in electrophoresis.

In data set [5] the target is Transcription factor p65 (Homo sapiens) (UniProt Q04206). The experiment in a line: Inhibition of nuclear DNA binding to NF-kappaB p65 subunit in TNF-alpha-stimulated human KBM5 cells at 100 uM after 30 mins by EMSA relative to control. Format: cell-based. An outline of the steps: (§2)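 Direct DNA-binding test: nuclear extracts from untreated KBM-5 cells or cells given 0.1 nM TNF for 30 min were incubated for 30 min with compound at various concentrations. Binding to a 32P-labeled HIV LTR κB oligonucleotide was then assessed by EMSA.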
Transcription factor p65 (Homo sapiens), sequence (Q04206 whole entry): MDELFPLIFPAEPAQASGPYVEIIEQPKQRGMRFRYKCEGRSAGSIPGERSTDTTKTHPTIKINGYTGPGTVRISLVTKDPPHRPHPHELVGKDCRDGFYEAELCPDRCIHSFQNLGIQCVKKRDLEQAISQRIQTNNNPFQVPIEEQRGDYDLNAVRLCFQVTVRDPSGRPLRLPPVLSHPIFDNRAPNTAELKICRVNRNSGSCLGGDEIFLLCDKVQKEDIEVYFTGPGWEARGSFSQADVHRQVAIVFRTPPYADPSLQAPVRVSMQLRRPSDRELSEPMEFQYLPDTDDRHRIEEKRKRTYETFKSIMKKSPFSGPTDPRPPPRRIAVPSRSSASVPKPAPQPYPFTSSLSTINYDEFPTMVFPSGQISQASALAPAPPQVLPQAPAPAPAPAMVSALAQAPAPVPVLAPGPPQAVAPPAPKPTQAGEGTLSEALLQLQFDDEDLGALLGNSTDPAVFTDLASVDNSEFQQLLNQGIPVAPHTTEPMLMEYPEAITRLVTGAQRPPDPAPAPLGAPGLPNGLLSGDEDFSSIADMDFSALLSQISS

Data set [6] has the same target. Kind of data set: Inhibition of nuclear DNA binding to NF-kappaB p65 subunit in TNF-alpha-stimulated human KBM5 cells at 10 uM after 30 mins by EMSA relative to control. Type of data set: cell-based. The procedure, abridged:
as §2

Data set [7] deals with KBM5. The experiment in a line: Inhibition of TNF-alpha-induced IKK activation in human KBM5 cells at 100 uM treated for 12 hrs before TNFalpha challenge by immunoprecipitation assay. Format: cell-based. The settings on record: TDE = time-dependent effect. An outline of the steps: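 KBM-5 cells (5×10^6/mL) preincubated with 100 μM compound for 12 h, then given 1 nM TNF for the indicated times. IKK immunoprecipitated from whole-cell lysates with anti-IKK-α and assayed at 30°C for 30 min: 50 mM HEPES pH 7.4, 20 mM MgCl2, 2 mM DTT, [32P]ATP, unlabeled ATP, 2 μg GST-IκBα(1-54). Phosphorylated substrate shown by SDS-PAGE/phosphorimaging; total IKK-α/β by immunoblot.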

Data set [8] in a line: Inhibition of cyclin D1 protein expression in TNF-alpha-stimulated human KBM5 cells at 100 uM after 6 to 24 hrs by Western blot analysis. Format: functional, cell-based. The procedure, abridged: (§3)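 Western blot: KBM-5 lysates (30 μg protein) separated by SDS-PAGE and probed with anti-cyclin D1, Bcl-2 or VEGF (1:1000). HRP secondary (1:3000) applied for 2 h, detection by ECL, bands quantified by densitometry.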
On the technique in general: In western blotting, separated proteins are transferred to a membrane and probed.

For data set [9], the system named is KBM5. The experiment in a line: Inhibition of NF-kappaB activation in human KBM5 cells at 5 to 100 uM treated for 12 hrs in absence of TNFalpha by EMSA.
Data set [10] has as its target Transcription factor p65 (Homo sapiens) (UniProt Q04206). The experiment in a line: Inhibition of nuclear DNA binding to NF-kappaB p65 subunit in TNF-alpha-stimulated human KBM5 cells at 50 uM after 30 mins by EMSA relative to control. Type of data set: cell-based. The procedure, abridged:
as §2

For data set [11], the system named is KBM5. Kind of data set: Inhibition of NF-kappaB activation in human KBM5 cells at 100 uM treated for 12 hrs before TNFalpha challenge measured after 6 hrs by EMSA relative to control. Type of data set: cell-based. The procedure, abridged:
(§4)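 Time course: KBM-5 cells (1×10^6/mL) exposed to 100 μM compound for varying times before 0.1 nM TNF for 30 min. Nuclear extracts (15 μg protein) were probed by EMSA with 16 fmol 32P-labeled HIV LTR κB 45-mer for 30 min at 37°C.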

For data set [12], the system named is KBM5. The experiment in a line: Inhibition of NF-kappaB activation in human KBM5 cells at 100 uM treated for 12 hrs before TNFalpha challenge by EMSA. Format: cell-based. The settings on record: TDE = time-dependent effect. The procedure, abridged:
as §1

Data set [13] relates to KBM5. The experiment in a line: Inhibition of NF-kappaB activation in human KBM5 cells at 100 uM treated for 12 hrs before TNFalpha challenge measured after 8 hrs by EMSA relative to control. Format: cell-based. The procedure, abridged: as §4
Data set [14] relates to KBM5. The experiment in a line: Inhibition of NF-kappaB activation in human KBM5 cells at 100 uM treated for 12 hrs before TNFalpha challenge measured after 4 hrs by EMSA relative to control. Type of data set: cell-based.
The subject of data set [15] is KBM5. The experiment in a line: Inhibition of Bcl-2 protein expression in TNF-alpha-stimulated human KBM5 cells at 100 uM after 6 to 24 hrs by Western blot analysis. Format: functional, cell-based. An outline of the steps: as §3
The test system of data set [16] is KBM5. The experiment in a line: Inhibition of NF-kappaB activation in human KBM5 cells at 100 uM treated for 12 hrs before TNFalpha challenge measured after 12 hrs by EMSA relative to control. Format: cell-based. An outline of the steps: as §4
Data set [17] is described as follows: Inhibition of VEGF protein expression in TNF-alpha-stimulated human KBM5 cells at 100 uM after 6 to 24 hrs by Western blot analysis. Type of data set: functional, cell-based. An outline of the steps:
as §3

The subject of data set [18] is KBM5. Kind of data set: Inhibition of TNF-alpha-induced NF-kappaB activation in human KBM5 cells treated for 12 hrs before TNFalpha challenge measured after 30 mins by EMSA. Format: cell-based. An outline of the steps:
as §1

Data set [19] concerns the target Transcription factor p65 (Homo sapiens) (UniProt Q04206). Kind of data set: Inhibition of nuclear DNA binding to NF-kappaB p65 subunit in TNF-alpha-stimulated human KBM5 cells at 25 uM after 30 mins by EMSA relative to control. Type of data set: cell-based. An outline of the steps: as §2
For data set [20], the system named is KBM5. The experiment in a line: Intrinsic activity at IKK in TNF-alpha-stimulated human KBM5 cells at 10 to 100 uM added directly to IKK immune complexes in vitro by immunoprecipitation assay.

Active and inactive are the calls of the source. The calls are words filed in the database; no cut-off is given here.

One may read the inhibition as the change of the read-out against control, counted positive when it falls.

In turn, `CCCCCCCCCC(=O)N1C(=O)OC[C@@H]1Cc1ccccc1` displayed a fold change (FC) in data set [1] of 2.4. Moreover, the outcome in data set [2] was Active. Besides, the viability at 100 µM in data set [3] was determined as 97%.

Consider `CCCCCCCC[C@H](CO)[C@H](O)CCOCc1ccccc1`, for which the fold change (FC) in [1] was found to be 1.1. For the same compound, the result in data set [2] was Active. The viability at 100 µM in data set [3] came to 97%.

Take `CCCCCCCC[C@@H]1COC(C)(C)O[C@@H]1CCOCc1ccccc1`: the fold change (FC) in data set [1] turned out to be 1.4. For the same compound, the outcome in data set [2] was Active. Moreover, the viability at 100 µM in data set [3] is 97%.

For `CCCCCCCC[C@H](C(=O)N1C(=O)OC[C@@H]1Cc1ccccc1)[C@H](O)CCOCc1ccccc1`, in data set [1], the fold change (FC) amounted to 1.3. Further, the outcome in data set [2] was Active. In addition, in data set [3], the viability at 100 µM was found to be 98%.

As for `CCCCCCCCCCCCCC[C@H]1COC(=O)C[C@H]1O`, in [4], the inhibition came to 30%. The same compound returned a fold change (FC) in data set [1] of 3.6. For the same compound, the outcome in data set [2] was Active. For the same compound, the viability at 100 µM in data set [3] came out at 95%.

In the case of `CCCCCCC[C@H](CO)[C@H](O)CCOCc1ccccc1`, the inhibition in [4] is 100%; in data set [7], “tde”; in [12] it was “tde”; in data set [18], “Dose-dependent effect”. Also, the fold change (FC) in [5] was found to be 3.9; in data set [6], 3.8; in data set [10], 3.8; in [11] it was 3.1; in data set [13], 2.5; in [14], 4.2. The values for the fold change (FC) in data set [16], in data set [1] and in [19] were 1, 4.5 and 3.9, respectively. The inhibition result in [8], in data set [15] and in data set [17] was “Active” in each case. Further, the inhibition result in data set [9] is “inactive”. Also, the result in [2] was Active. Moreover, the outcome in data set [20] was inactive. Besides, the viability at 100 µM in [3] was determined as 98%.

Source of the values: ChEMBL document CHEMBL1157701, “Inhibition of IkB kinase and NF-kappaB by a novel synthetic compound SK 2009” (Bioorg Med Chem, 2010).
